Laboratory results reported in ChEMBL document CHEMBL1130054, “Non-peptide glycoprotein IIb/IIIa inhibitors. 17. Design and synthesis of orally active, long-acting non-peptide fibrinogen receptor antagonists” (J Med Chem, 1997).
pIC50, pKd: −log10 of the molar value.

Columns and labels:
Homo sapiens [1] = organism: Homo sapiens; test: Inhibition of aggregation of human gel-filtered platelets was measured by light transmittance method.; type: functional
Outline: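 Human gel-filtered platelets, 2 × 10⁸/mL, with 0.1 mg/mL human fibrinogen and 1 mM CaCl₂ at 37 °C. Aggregation was started with 10 μM ADP added last and followed by light transmittance. IC50 is the concentration halving the aggregation rate vs the uninhibited control, from at least two determinations.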

[2] = biological target: T1, Integrin alpha-IIb/beta-3 (Homo sapiens, UniProt P05106+P08514); test: Displacement of [125I]L-692884 from purified Fibrinogen Receptor activated by coating onto yttrium silicate; type: protein-complex assay
Outline: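 Purified human GPIIb/IIIa activated by coating on yttrium silicate SPA beads (~0.3 nM) with ~0.3 nM [125I]L-692,884 in 20 mM HEPES, 0.15 M NaCl, pH 7.5, at room temperature. Competitor was tested over a wide concentration range. After equilibration, bound CPM was fitted by nonlinear least squares with a Hill slope to give ED50.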

[3] = biological target: T1, Integrin alpha-IIb/beta-3; test: Inhibition of human umbilical vein endothelial cells (HUVEC) attachment to fibrinogen (FG); type: functional, cell-based
Canis familiaris [4] = test: Ex vivo inhibition of platelet aggregation at 24 hr after the oral administration of 100 mg/kg in dogs; type: functional; conditions: Canis lupus familiaris
Outline: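 Conscious dogs (n = 4) dosed orally with crystalline compound in gelatin capsules at 100 µg/kg. Ex vivo aggregation was read 24 h later in citrated PRP (2 × 10⁸ platelets/mL, 37 °C, light transmittance). It was expressed as percent inhibition vs the pretreatment baseline.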

Integrin alpha-5/beta-1 = Integrin alpha-5/beta-1 (Homo sapiens, UniProt P05556+P08648); test: Inhibition of human umbilical vein endothelial cells (HUVEC) attachment to fibronectin; type: functional, cell-based
Chain of Integrin alpha-5/beta-1 (P05556 21-798 limits assumed): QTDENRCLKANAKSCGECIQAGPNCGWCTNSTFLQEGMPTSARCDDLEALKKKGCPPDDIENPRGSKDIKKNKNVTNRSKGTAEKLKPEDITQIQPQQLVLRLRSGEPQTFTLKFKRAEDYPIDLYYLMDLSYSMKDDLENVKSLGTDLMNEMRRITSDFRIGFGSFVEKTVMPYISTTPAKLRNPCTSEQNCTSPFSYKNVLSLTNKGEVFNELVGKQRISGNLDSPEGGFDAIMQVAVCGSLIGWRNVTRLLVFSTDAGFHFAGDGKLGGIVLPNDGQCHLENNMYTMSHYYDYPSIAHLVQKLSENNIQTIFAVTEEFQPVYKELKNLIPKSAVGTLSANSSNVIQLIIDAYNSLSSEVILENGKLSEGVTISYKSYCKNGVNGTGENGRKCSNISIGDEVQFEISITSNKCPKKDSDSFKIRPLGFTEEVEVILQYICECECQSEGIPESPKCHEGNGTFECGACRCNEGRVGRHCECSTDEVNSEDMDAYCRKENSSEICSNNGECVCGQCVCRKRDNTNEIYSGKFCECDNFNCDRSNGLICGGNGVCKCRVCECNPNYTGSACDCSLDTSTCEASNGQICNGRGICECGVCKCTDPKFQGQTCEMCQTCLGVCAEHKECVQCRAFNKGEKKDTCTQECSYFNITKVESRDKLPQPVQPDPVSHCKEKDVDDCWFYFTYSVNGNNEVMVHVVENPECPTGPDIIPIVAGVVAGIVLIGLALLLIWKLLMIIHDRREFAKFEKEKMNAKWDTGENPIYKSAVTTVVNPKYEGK
Chain of Integrin alpha-5/beta-1 (P08648 42-894 limits assumed): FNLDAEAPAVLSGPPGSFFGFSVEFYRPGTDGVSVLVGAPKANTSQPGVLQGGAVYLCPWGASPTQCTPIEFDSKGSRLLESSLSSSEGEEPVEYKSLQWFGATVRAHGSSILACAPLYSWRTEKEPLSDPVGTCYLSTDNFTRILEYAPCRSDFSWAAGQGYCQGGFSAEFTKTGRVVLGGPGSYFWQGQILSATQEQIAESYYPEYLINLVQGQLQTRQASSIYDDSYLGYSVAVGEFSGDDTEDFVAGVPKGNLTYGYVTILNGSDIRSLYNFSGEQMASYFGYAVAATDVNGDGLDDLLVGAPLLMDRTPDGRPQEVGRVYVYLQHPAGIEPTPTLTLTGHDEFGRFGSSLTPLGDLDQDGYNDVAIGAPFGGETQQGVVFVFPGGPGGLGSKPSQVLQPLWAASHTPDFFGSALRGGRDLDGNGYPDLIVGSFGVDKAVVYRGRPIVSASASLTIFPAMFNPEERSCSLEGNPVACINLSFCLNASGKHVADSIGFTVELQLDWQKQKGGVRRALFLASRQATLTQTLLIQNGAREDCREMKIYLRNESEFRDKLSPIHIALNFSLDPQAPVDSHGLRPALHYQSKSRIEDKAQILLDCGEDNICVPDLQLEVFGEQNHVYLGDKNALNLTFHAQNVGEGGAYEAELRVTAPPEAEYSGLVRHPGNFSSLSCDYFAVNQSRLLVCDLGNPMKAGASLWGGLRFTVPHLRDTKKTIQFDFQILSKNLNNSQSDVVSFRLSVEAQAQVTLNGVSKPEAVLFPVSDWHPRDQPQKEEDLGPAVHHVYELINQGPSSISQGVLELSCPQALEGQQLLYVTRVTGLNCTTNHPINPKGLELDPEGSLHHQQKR
Chain of Integrin alpha-5/beta-1 (P08648 895-1049 limits assumed): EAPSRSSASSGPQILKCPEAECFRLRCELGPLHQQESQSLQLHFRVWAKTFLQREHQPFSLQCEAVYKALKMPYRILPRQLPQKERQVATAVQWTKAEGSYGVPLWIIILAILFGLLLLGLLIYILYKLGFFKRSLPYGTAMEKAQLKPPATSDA

Homo sapiens [5] = test: Inhibition of ADP induced platelet aggregation after administration of 10 ug/kg by gastric lavage; type: functional
Outline: (§1)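 Conscious mongrel dogs dosed by gastric lavage with aqueous solution (5 mL, sterile water vehicle); citrated blood at baseline and 20–480 min. PRP (2 × 10⁸ platelets/mL, 37 °C, stirred) aggregated with 10 μM ADP + 1 μM epinephrine; light transmittance; percent inhibition vs pretreatment response. n = 4 or 8.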

Integrin alpha-V/beta-3 = Integrin alpha-V/beta-3 (Homo sapiens, UniProt P05106+P06756); test: Inhibition of human umbilical vein endothelial cells (HUVEC) attachment to vitronectin (VN); type: functional, cell-based
Chain of Integrin alpha-V/beta-3 (P05106 27-788 limits assumed): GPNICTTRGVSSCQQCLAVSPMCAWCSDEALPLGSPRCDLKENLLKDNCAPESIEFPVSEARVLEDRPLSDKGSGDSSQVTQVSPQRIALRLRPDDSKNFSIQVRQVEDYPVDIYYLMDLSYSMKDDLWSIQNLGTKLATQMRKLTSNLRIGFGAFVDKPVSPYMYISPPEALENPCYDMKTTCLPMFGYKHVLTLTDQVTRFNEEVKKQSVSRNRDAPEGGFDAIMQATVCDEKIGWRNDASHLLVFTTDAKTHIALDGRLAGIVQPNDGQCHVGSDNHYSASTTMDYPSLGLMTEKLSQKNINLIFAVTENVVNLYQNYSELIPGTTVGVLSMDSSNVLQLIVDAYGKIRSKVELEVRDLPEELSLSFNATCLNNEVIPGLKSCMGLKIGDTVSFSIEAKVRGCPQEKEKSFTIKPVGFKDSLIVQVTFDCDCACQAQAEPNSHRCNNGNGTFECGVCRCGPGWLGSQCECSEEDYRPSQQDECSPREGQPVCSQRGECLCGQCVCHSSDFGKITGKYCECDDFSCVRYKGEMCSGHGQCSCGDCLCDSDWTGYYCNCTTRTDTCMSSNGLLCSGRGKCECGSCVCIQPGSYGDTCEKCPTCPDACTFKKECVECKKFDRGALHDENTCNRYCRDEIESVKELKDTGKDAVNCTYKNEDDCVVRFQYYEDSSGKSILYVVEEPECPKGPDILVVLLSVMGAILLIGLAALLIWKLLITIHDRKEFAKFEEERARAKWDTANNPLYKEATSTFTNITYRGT
Chain of Integrin alpha-V/beta-3 (P06756 31-889 limits assumed): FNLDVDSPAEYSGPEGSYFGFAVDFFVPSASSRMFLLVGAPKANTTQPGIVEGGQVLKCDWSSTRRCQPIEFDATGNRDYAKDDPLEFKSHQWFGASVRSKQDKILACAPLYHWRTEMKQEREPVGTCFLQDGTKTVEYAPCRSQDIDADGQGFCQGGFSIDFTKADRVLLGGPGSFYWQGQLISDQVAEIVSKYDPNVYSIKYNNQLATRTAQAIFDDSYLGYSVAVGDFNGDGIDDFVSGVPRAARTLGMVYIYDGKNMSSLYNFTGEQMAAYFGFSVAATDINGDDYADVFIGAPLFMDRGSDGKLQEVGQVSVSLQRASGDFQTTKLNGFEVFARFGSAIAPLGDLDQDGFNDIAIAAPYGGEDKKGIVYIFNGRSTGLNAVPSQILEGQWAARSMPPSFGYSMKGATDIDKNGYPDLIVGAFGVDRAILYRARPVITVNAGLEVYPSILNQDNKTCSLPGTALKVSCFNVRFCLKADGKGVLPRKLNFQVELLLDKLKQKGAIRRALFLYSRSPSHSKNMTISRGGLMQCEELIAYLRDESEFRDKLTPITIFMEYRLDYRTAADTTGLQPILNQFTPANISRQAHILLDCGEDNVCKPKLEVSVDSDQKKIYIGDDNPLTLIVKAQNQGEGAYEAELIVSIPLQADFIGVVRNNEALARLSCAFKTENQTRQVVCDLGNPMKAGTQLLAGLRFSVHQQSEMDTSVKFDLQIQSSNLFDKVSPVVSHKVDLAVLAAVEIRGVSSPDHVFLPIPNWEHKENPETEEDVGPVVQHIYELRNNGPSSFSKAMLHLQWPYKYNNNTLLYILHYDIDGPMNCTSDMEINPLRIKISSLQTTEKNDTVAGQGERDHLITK
Chain of Integrin alpha-V/beta-3 (P06756 891-1048 limits assumed): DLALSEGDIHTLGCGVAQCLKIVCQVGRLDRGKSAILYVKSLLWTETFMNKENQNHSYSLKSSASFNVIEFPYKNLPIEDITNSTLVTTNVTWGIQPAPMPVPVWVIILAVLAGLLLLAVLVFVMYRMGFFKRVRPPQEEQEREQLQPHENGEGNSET

[6] = biological target: T1, Integrin alpha-IIb/beta-3; test: Displacement of L-736,622 from purified resting Fibrinogen Receptor; type: protein-complex assay
Outline: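 Human platelet GPIIb/IIIa, unactivated form from Sephacryl S-300HR (typically 600 nM), in Triton X-100 buffer pH 7.4 with Ca²⁺/Mg²⁺. Used 1 μM fluorescent ligand L-736,622 at room temperature, read by fluorescence displacement. KD was calculated using 3.7 nM as the probe KD.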

Canis familiaris [7] = test: Compound was tested for inhibition of extent of ADP-induced platelet aggregation between 1 and 15 min at 30 ug/Kg intravenous bolus in dogs; type: functional; conditions: Canis lupus familiaris
Homo sapiens [8] = test: Inhibition of ADP induced platelet aggregation 75 minutes after administration of 10 ug/kg by gastric lavage; type: functional; conditions: 1.25 h; outline: as §1

pIC50 (Homo sapiens [1])	ED50 [2]	pIC50 [3]	pIC50 (Integrin alpha-5/beta-1)	pIC50 (Integrin alpha-V/beta-3)	pKd [6]	SMILES	inhibition in vivo at 100 mg/kg (Canis familiaris [4])	inhibition in vivo at 0.01 mg/kg (Homo sapiens [5])	inhibition in vivo at 0.03 mg/kg (Canis familiaris [7])	inhibition in vivo at 0.01 mg/kg (Homo sapiens [8])
8.10	0.08 nM	< 3.52	< 3.52	< 3.52	8.96	Cc1ccc(S(=O)(=O)N[C@@H](CNC(=O)c2cc3n(n2)CCCN(CCC2CCNCC2)C3=O)C(=O)O)cc1	> 85%	> 65%	–	–
8.05	0.12 nM	–	–	–	8.74	CCCCS(=O)(=O)N[C@@H](CNC(=O)c1cc2n(n1)CCN(CCC1CCNCC1)C2=O)C(=O)O	–	–	–	–
–	5 nM	–	–	–	6.22	C[C@H](CC(=O)O)NC(=O)CN1CCC[C@@H](CCC2CCNCC2)C1=O	–	–	> 90%	–
6.33	46 nM	–	–	–	6.17	O=C(O)CCNC(=O)c1cc2n(n1)CCCN(CCC1CCNCC1)C2=O	–	–	–	–
6.60	72 nM	–	–	–	6.23	O=C(O)CCNC(=O)c1cc2n(n1)CCN(CCC1CCNCC1)C2=O	–	–	–	–
–	0.12 nM	–	–	–	8.85	CCCCS(=O)(=O)N[C@@H](CNC(=O)c1cc2n(n1)CCCN(CCC1CCNCC1)C2=O)C(=O)O	–	–	–	76%
